Measurements from ChEMBL document CHEMBL1124440, “Resolved N,N-dialkylated 2-amino-8-hydroxytetralins: stereoselective interactions with 5-HT1A receptors in the brain” (J Med Chem, 1989).

Legend:
[1] = molecular target: T1, 5-hydroxytryptamine receptor 1A (Rattus norvegicus, UniProt P19327); assay: Concentration of compound required to inhibit cortical 5-hydroxytryptamine 1A receptor binding sites in rat brain was evaluated; type: tissue-based
T1 sequence (P19327 whole entry): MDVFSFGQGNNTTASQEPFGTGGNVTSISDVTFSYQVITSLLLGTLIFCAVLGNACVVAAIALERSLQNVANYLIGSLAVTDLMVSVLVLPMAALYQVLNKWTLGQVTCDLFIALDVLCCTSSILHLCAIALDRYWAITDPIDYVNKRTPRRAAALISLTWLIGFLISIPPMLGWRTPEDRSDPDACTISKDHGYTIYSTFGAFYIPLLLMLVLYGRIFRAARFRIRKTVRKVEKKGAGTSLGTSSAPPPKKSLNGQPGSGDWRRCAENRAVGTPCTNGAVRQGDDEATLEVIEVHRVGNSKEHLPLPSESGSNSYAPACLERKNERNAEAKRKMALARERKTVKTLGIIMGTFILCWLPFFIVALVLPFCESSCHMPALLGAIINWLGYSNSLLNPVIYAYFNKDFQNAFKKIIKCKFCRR

[2] = molecular target: T2, Tryptophan 5-hydroxylase 1 (Rattus norvegicus) (UniProt P09810); assay: Compound was tested for its effect on NSD 1015 induced accumulation of 5-HTP(ng/g) in rats in limbic system at a dosage of 32 umol/kg; type: functional, tissue-based
T2 sequence (whole entry): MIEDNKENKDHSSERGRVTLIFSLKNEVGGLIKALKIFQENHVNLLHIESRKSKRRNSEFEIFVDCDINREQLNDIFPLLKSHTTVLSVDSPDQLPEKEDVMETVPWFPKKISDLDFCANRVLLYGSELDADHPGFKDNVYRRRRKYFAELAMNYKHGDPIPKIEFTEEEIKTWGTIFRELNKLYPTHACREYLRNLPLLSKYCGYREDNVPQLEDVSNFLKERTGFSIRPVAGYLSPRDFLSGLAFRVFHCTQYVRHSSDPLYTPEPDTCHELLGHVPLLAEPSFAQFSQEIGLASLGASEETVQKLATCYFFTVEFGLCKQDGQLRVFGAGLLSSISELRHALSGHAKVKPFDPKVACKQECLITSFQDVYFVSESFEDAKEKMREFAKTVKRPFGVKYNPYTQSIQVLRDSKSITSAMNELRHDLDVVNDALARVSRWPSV
Procedure, shortened: (§1)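 Rats given test drug s.c. in the neck as hydrochloride (5 mL/kg), not reserpine-pretreated; 30 min later NSD 1015 (60 mg/kg, i.e. 287 μmol/kg sc), killed 30 min after that. Brain regions dissected. 5-HTP measured by ion-pair reversed-phase HPLC with electrochemical detection. Mean ± SEM, n = 15 controls, 3–5 per dose; ANOVA with Dunnett's t test vs controls.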

[3] = molecular target: T2, Tryptophan 5-hydroxylase 1 (Rattus norvegicus); assay: Compound was tested for its effect on NSD 1015 induced accumulation of 5-HTP in rats in corpus striatum at a dosage of 3.2 umol/kg; type: functional; procedure, shortened: as §1
[4] = molecular target: T2, Tryptophan 5-hydroxylase 1 (Rattus norvegicus); assay: Approximate dose levels for a half maximal reduction of 5-HTP levels; type: functional; procedure, shortened: as §1
[5] = molecular target: T2, Tryptophan 5-hydroxylase 1 (Rattus norvegicus); assay: Compound was tested for its effect on NSD 1015 induced accumulation of 5-HTP(ng/g) in rats in corpus striatum at a dosage of 10 umol/kg; type: functional; procedure, shortened: as §1
[6] = molecular target: T2, Tryptophan 5-hydroxylase 1 (Rattus norvegicus); assay: Compound was tested for its effect on NSD 1015 induced accumulation of 5-HTP(ng/g) in rats in corpus striatum at a dosage of 100 umol/kg; type: functional, tissue-based; procedure, shortened: as §1
[7] = molecular target: T2, Tryptophan 5-hydroxylase 1 (Rattus norvegicus); assay: Compound was tested for its effect on NSD 1015 induced accumulation of 5-HTP(ng/g) in rats in corpus striatum at a dosage of 32 umol/kg; type: functional, tissue-based; procedure, shortened: as §1
[8] = molecular target: T2, Tryptophan 5-hydroxylase 1 (Rattus norvegicus); assay: Compound was tested for its effect on NSD 1015 induced accumulation of 5-HTP(ng/g) in rats in limbic system at a dosage of 10 umol/kg; type: functional, tissue-based; procedure, shortened: as §1
[9] = molecular target: T2, Tryptophan 5-hydroxylase 1 (Rattus norvegicus); assay: Compound was tested for its effect on NSD 1015 induced accumulation of 5-HTP(ng/g) in rats in limbic system at a dosage of 100 umol/kg; type: functional, tissue-based; procedure, shortened: as §1
[10] = molecular target: T2, Tryptophan 5-hydroxylase 1 (Rattus norvegicus); assay: Compound was tested for its effect on NSD 1015 induced accumulation of 5-HTP(ng/g) in rats in limbic system at a dosage of 3.2 umol/kg; type: functional, tissue-based; procedure, shortened: as §1
[11] = system: Rattus norvegicus; assay: No of rats exhibiting 5-HT motor syndrome tested in reserpinized rats at a subcutaneous dose of 10 umol/kg; 0 rats out of 2 showed activity; type: functional
[12] = system: Rattus norvegicus; assay: No of rats exhibiting 5-HT motor syndrome tested in reserpinized rats at a subcutaneous dose of 100 umol/kg; 4 rats out of 4 showed activity; type: functional
[13] = system: Rattus norvegicus; assay: No of rats exhibiting 5-HT motor syndrome tested in reserpinized rats at a subcutaneous dose of 32 umol/kg; 0 rats out of 4 showed activity; type: functional
[14] = molecular target: T2, Tryptophan 5-hydroxylase 1 (Rattus norvegicus); assay: Compound was tested for its effect on NSD 1015 induced accumulation of 5-HTP in rats corpus striatum at a dosage of 0.10 umol/kg; type: functional, tissue-based; procedure, shortened: as §1
[15] = molecular target: T2, Tryptophan 5-hydroxylase 1 (Rattus norvegicus); assay: Compound was tested for its effect on NSD 1015 induced accumulation of 5-HTP in rats in corpus striatum at a dosage of 0.32 umol/kg; type: functional, tissue-based; procedure, shortened: as §1
[16] = molecular target: T2, Tryptophan 5-hydroxylase 1 (Rattus norvegicus); assay: Compound was tested for its effect on NSD 1015 induced accumulation of 5-HTP(ng/g) in rats in corpus striatum at a dosage of 0.032 umol/kg; type: functional; procedure, shortened: as §1
[17] = molecular target: T2, Tryptophan 5-hydroxylase 1 (Rattus norvegicus); assay: Compound was tested for its effect on NSD 1015 induced accumulation of 5-HTP(ng/g) in rats in limbic system at a dosage of 0.032 umol/kg; type: functional; procedure, shortened: as §1
[18] = molecular target: T2, Tryptophan 5-hydroxylase 1 (Rattus norvegicus); assay: Compound was tested for its effect on NSD 1015 induced accumulation of 5-HTP(ng/g) in rats in limbic system at a dosage of 0.10 umol/kg; type: functional, tissue-based; procedure, shortened: as §1
[19] = molecular target: T2, Tryptophan 5-hydroxylase 1 (Rattus norvegicus); assay: Compound was tested for its effect on NSD 1015 induced accumulation of 5-HTP(ng/g) in rats in limbic system at a dosage of 0.32 umol/kg; type: functional, tissue-based; procedure, shortened: as §1
[20] = system: Rattus norvegicus; assay: No of rats exhibiting 5-HT motor syndrome tested in reserpinized rats at a subcutaneous dose of a. 0.1 umol/kg; 0 rats out of 4 showed activity; type: functional
[21] = system: Rattus norvegicus; assay: No of rats exhibiting 5-HT motor syndrome tested in reserpinized rats at a subcutaneous dose of 0.32 umol/kg; 4 rats out of 4 showed activity; type: functional
[22] = molecular target: T2, Tryptophan 5-hydroxylase 1 (Rattus norvegicus); assay: Compound was tested for its effect on NSD 1015 induced accumulation of 5-HTP(ng/g) in rats in corpus striatum at a dosage of 1.0 umol/kg; type: functional; procedure, shortened: as §1
[23] = molecular target: T2, Tryptophan 5-hydroxylase 1 (Rattus norvegicus); assay: Compound was tested for its effect on NSD 1015 induced accumulation of 5-HTP(ng/g) in rats in limbic system at a dosage of 1.0 umol/kg; type: functional, tissue-based; procedure, shortened: as §1
[24] = system: Rattus norvegicus; assay: No of rats exhibiting 5-HT motor syndrome tested in reserpinized rats at a subcutaneous dose of 0.32 umol/kg; 4 rats out of 4 showd activity; type: functional
[25] = system: Rattus norvegicus; assay: No of rats exhibiting 5-HT motor syndrome tested in reserpinized rats at a subcutaneous dose of 1.0 umol/kg; 3 rats out of 3 showed activity; type: functional
[26] = molecular target: T2, Tryptophan 5-hydroxylase 1 (Rattus norvegicus); assay: Compound was tested for its effect on NSD 1015 induced accumulation of 5-HTP in rats corpus striatum at a dosage of 10 umol/kg; type: functional, tissue-based; procedure, shortened: as §1
[27] = molecular target: T2, Tryptophan 5-hydroxylase 1 (Rattus norvegicus); assay: Compound was tested for its effect on NSD 1015 induced accumulation of 5-HTP in rats in corpus striatum at a dosage of 32 umol/kg; type: functional, tissue-based; procedure, shortened: as §1
[28] = molecular target: T2, Tryptophan 5-hydroxylase 1 (Rattus norvegicus); assay: Compound was tested for its effect on NSD 1015 induced accumulation of 5-HTP(ng/g) in rats in corpus striatum at a dosage of 3.2 umol/kg; type: functional; procedure, shortened: as §1
[29] = system: Rattus norvegicus; assay: No of rats exhibiting 5-HT motor syndrome tested in reserpinized rats at a subcutaneous dose of 10 umol/kg; 0 rats out of 3 showed activity; type: functional
[30] = system: Rattus norvegicus; assay: No of rats exhibiting 5-HT motor syndrome tested in reserpinized rats at a subcutaneous dose of 32 umol/kg; 4 rats out of 4 showed activity; type: functional
[31] = system: Rattus norvegicus; assay: No of rats exhibiting 5-HT motor syndrome tested in reserpinized rats at a subcutaneous dose of 3.2 umol/kg; 0 rats out of 3 showed activity; type: functional

Structure (SMILES): CN(C)[C@H]1CCc2cccc(O)c2C1
- IC50 [1]: 675 nM
- Activity [2]: 128 ng/g
- Activity [3]: 107 ng/g
- ED50 [4]: 20 µmol/kg
- Activity [5]: 69 ng/g
- Activity [6]: 45 ng/g
- Activity [7]: 66 ng/g
- Activity [8]: 162 ng/g
- Activity [9]: 85 ng/g
- Activity [10]: 178 ng/g
- Activity [11]: 0
- Activity [12]: 4
- Activity [13]: 0

Structure (SMILES): CCCN(CCC)[C@@H]1CCc2cccc(O)c2C1
- Activity [14]: 78 ng/g
- Activity [15]: 52 ng/g
- ED50 [4]: 0.1 µmol/kg
- Activity [16]: 87 ng/g
- Activity [17]: 163 ng/g
- Activity [18]: 119 ng/g
- Activity [19]: 86 ng/g
- Activity [20]: 0
- Activity [21]: 4

Structure (SMILES): CCN(CC)[C@@H]1CCc2cccc(O)c2C1
- IC50 [1]: 9.65 nM
- Activity [14]: 68 ng/g
- Activity [15]: 50 ng/g
- ED50 [4]: 0.05 µmol/kg
- Activity [16]: 87 ng/g
- Activity [22]: 47 ng/g
- Activity [17]: 131 ng/g
- Activity [18]: 110 ng/g
- Activity [19]: 70 ng/g
- Activity [23]: 72 ng/g
- Activity [20]: 0
- Activity [24]: 4
- Activity [25]: 3

Structure (SMILES): CCCCN(CCCC)[C@H]1CCc2cccc(O)c2C1
- IC50 [1]: 46.2 nM
- Activity [2]: 112 ng/g
- Activity [26]: 52 ng/g
- Activity [27]: 45 ng/g
- ED50 [4]: 5 µmol/kg
- Activity [28]: 90 ng/g
- Activity [8]: 95 ng/g
- Activity [10]: 168 ng/g
- Activity [29]: 0
- Activity [30]: 4
- Activity [31]: 0
